Assay results published in ChEMBL document CHEMBL3526046, “The role of aldehyde oxidase and xanthine oxidase in the biotransformation of a novel negative allosteric modulator of metabotropic glutamate receptor subtype 5” (Drug Metab Dispos, 2012).

Legend:
[1] = system: Plasma; assay: Drug level in Sprague-Dawley rat plasma treated with 56.6 mg/kg, ip VU0409106 single dose by LC-MS/MS analysis; assay type: ADME, organism-based; parameters: dose 56.6 mg/kg, route intraperitoneal; settings: in vivo
Procedure, shortened: (§1)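 Male Sprague-Dawley rats given a single intraperitoneal dose of 56.6 mg/kg. Plasma extracted with 2 volumes acetonitrile and centrifuged; metabolites profiled by LC-MS/MS.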

[2] = Drug level in Sprague-Dawley rat hepatic S9 fraction treated with 25 uM VU0409106 by LC-UV-MS analysis; assay type: ADME, tissue-based, Liver
Procedure, shortened: (§2)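 Hepatic S9 (5 mg/ml) in 0.1 M potassium phosphate pH 7.4 with 3 mM MgCl2 and 25 µM substrate, 37°C, 1 h under ambient oxygen; NADPH (2 mM) added in select runs. Reactions started by adding substrate. Protein precipitated with 2 volumes MeCN and the supernatant dried under nitrogen, reconstituted in 85:15 10 mM ammonium formate (pH 4.1)-MeCN, then analysed by LC-MS.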

[3] = system: Hepatocyte; assay: Drug level in Sprague-Dawley rat cryopreserved hepatocytes treated with 25 uM VU0409106 by LC-UV-MS analysis; assay type: ADME, cell-based
[4] = Drug level in human hepatic S9 fraction treated with 25 uM VU0409106 by LC-MS/MS analysis in presence of 100 uM hydralazine aldehyde oxidase inhibitor; assay type: ADME, tissue-based, Liver; procedure, shortened: as §2
[5] = Drug level in cynomolgus monkey hepatic S9 fraction treated with 25 uM VU0409106 by LC-UV-MS analysis; assay type: ADME, tissue-based, Macaca fascicularis, Liver; procedure, shortened: as §2
[6] = Drug level in human hepatic S9 fraction treated with 25 uM VU0409106 by LC-UV-MS analysis; assay type: ADME, tissue-based, Liver; procedure, shortened: as §2
[7] = Drug level in Sprague-Dawley rat hepatic S9 fraction treated with 25 uM VU0409106 by LC-MS/MS analysis in presence of 100 uM hydralazine aldehyde oxidase inhibitor; assay type: ADME, tissue-based, Liver; procedure, shortened: as §2
[8] = Drug level in human hepatic S9 fraction treated with 25 uM VU0409106 by LC-MS/MS analysis in presence of 100 uM raloxifene aldehyde oxidase inhibitor; assay type: ADME, tissue-based, Liver; procedure, shortened: as §2
[9] = Drug level in beagle dog hepatic S9 fraction treated with 25 uM VU0409106 by LC-MS/MS analysis; assay type: ADME, tissue-based, Canis lupus familiaris, Liver; procedure, shortened: as §2
[10] = system: Plasma; assay: Retention time in Sprague-Dawley rat plasma treated with 56.6 mg/kg, ip VU0409106 single dose; assay type: ADME, organism-based; parameters: dose 56.6 mg/kg, route intraperitoneal; settings: in vivo; procedure, shortened: as §1
[11] = Drug level in Sprague-Dawley rat hepatic S9 fraction treated with 25 uM VU0409106 by LC-MS/MS analysis in presence of 100 uM allopurinol xanthine oxidase inhibitor; assay type: ADME, tissue-based, Liver; procedure, shortened: as §2
[12] = Drug level in Sprague-Dawley rat hepatic S9 fraction treated with 3-fluoro-N-(4-methylthiazol-2-yl)-5-(6-oxo-1,6-dihydropyrimidin-5-yloxy)benzamide by LC-MS/MS analysis in presence of 100 uM allopurinol xanthine oxidase inhibitor; assay type: ADME, tissue-based, Liver

| Drug metabolism [1] | Drug metabolism [2] | Drug metabolism [3] | Drug metabolism [4] | Drug metabolism [5] | Drug metabolism [6] | Drug metabolism [7] | Drug metabolism [8] | Drug metabolism [9] | Retention_time [10] | Drug metabolism [11] | Drug metabolism [12] | Structure (SMILES) |
| --- | --- | --- | --- | --- | --- | --- | --- | --- | --- | --- | --- | --- |
| metabolite_detected | metabolite_detected | metabolite_detected | metabolite_not_detected | metabolite_detected | metabolite_detected | metabolite_not_detected | metabolite_not_detected | metabolite_not_detected | 12.55 min | metabolite_detected |  | Cc1csc(NC(=O)c2cc(F)cc(Oc3cnc[nH]c3=O)c2)n1 |
| metabolite_detected | metabolite_detected | metabolite_detected |  | metabolite_detected | metabolite_detected |  |  |  | 12.3 min | metabolite_not_detected | metabolite_not_detected | Cc1csc(NC(=O)c2cc(F)cc(Oc3c[nH]c(=O)[nH]c3=O)c2)n1 |
